ChEMBL document CHEMBL1944595, “1,4-diarylpiperazines and analogs as anti-tubercular agents: synthesis and biological evaluation” (Eur J Med Chem, 2012)
In brackets after ≈: the same amount, converted by molar mass.

Experiments:
Type in all cases: functional
[1] = system: Mycobacterium tuberculosis; assay: Antibacterial activity against Mycobacterium tuberculosis H37Rv harboring pSMT1 encoding Vibrio harveyi luxAB gene after 7 days by luminometric analysis; details: 168 h
[2] = system: Mycobacterium tuberculosis; assay: Antibacterial activity against Mycobacterium tuberculosis H37Rv harboring pSMT1 encoding Vibrio harveyi luxAB gene infected in mouse J774.A1 cells at 1 uM after 5 days by luminometric analysis; details: J774.A1, 120 h, read-out: GI
In short: (§1)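 J774.A1 macrophages seeded at 40 000 per well and rested overnight. Infected with 4000 RLU of luminescent H37Rv (MOI 0.1) in DMEM with penicillin/Fungizone, with compound dilutions added. Treated 5 days, then washed, given 1 h 1% gentamicin, and lysed with 1% Triton X-100. Lysate luminescence read over 10 s with n-decanal. Inhibition relative to untreated infected cells; six replicate cultures.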

[3] = system: Mycobacterium tuberculosis; assay: Antibacterial activity against Mycobacterium tuberculosis H37Rv harboring pSMT1 encoding Vibrio harveyi luxAB gene at 10 uM after 7 days by luminometric analysis; details: 168 h, read-out: GI
In short: (§2)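 Same extracellular assay. Bacteria seeded at 1000 RLU per well in Sauton + 10% FCS. Compounds added from 1 mM DMSO stocks to final 10, 1 or 0.1 per well. Incubated 7 days at 37 °C, 5% CO2. Wells harvested, washed four times with PBS and pooled. 1% n-decanal added and luminescence read over 10 s. Percent growth inhibition calculated against untreated control cultures.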

[4] = system: Mycobacterium tuberculosis; assay: Antibacterial activity against Mycobacterium tuberculosis H37Rv harboring pSMT1 encoding Vibrio harveyi luxAB gene at 0.1 uM after 7 days by luminometric analysis; details: 168 h, read-out: GI; in short: as §2
[5] = system: Mycobacterium tuberculosis; assay: Antibacterial activity against Mycobacterium tuberculosis H37Rv harboring pSMT1 encoding Vibrio harveyi luxAB gene infected in mouse J774.A1 cells at 0.5 uM after 5 days by luminometric analysis; details: J774.A1, 120 h, read-out: GI; in short: as §1
[6] = system: Mycobacterium tuberculosis; assay: Antibacterial activity against Mycobacterium tuberculosis H37Rv harboring pSMT1 encoding Vibrio harveyi luxAB gene at 1 uM after 7 days by luminometric analysis; details: 168 h, read-out: GI; in short: as §2
[7] = system: Mycobacterium tuberculosis; assay: Antibacterial activity against Mycobacterium tuberculosis H37Rv harboring pSMT1 encoding Vibrio harveyi luxAB gene infected in mouse J774.A1 cells at 2 uM after 5 days by luminometric analysis; details: J774.A1, 120 h, read-out: GI; in short: as §1
[8] = system: Mycobacterium tuberculosis; assay: Antimicrobial activity against multidrug-resistant Mycobacterium tuberculosis LAM1 by BACTEC 460-TB method
In short: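 Clinical MDR LAM-1 isolate, resistant to isoniazid, rifampicin, rifabutin and prothionamide. Pre-cultured in 7H9-based BACTEC vial to growth index 300. 100 µL inoculated into a new vial with compound dilutions prepared in 7H9 + 10% OADC. GI read daily. MIC99 determined by comparison with an untreated culture diluted 100-fold at inoculation.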

SMILES | MIC50 [1] | inhibition in vivo at 1 µM [2] | inhibition of growth at 10 µM [3] | inhibition of growth at 0.1 µM [4] | inhibition in vivo at 0.5 µM [5] | inhibition of growth at 1 µM [6] | inhibition in vivo at 2 µM [7] | MIC99 [8]
NNC(=O)c1ccncc1 [ISONIAZID] | 0.465 µM (≈ 0.0638 µg/mL) | 29.4% | 100% | 98% | 9.77% | 100% | 51.4% | –
N#Cc1ccc(N2CCN(c3ccc(C#N)cc3)CC2)cc1 | – | – | 22% | < 10% | – | < 10% | – | –
N=C(N)c1ccc(NCCNc2ccccc2)cc1 | – | – | < 100% | < 10% | – | < 10% | – | –
CCCCCCNC(=N)c1ccc(N2CCN(c3ccccc3)CC2)cc1.Cl | 0.264 µM | 79.2% | 99% | 49% | 67.1% | 91% | 88.1% | 2.11 µM
CNC(=N)c1ccc(N2CCN(c3ccccc3)CC2)cc1.Cl | 15.9 µM | 6.43% | 16% | < 10% | -0.8% | < 10% | 14.9% | –
CCCCCNC(=N)c1ccc(N2CCN(c3ccccc3)CC2)cc1.Cl | 1.2 µM | 53.6% | 95% | < 10% | 44.7% | 39% | 64.7% | 3.85 µM
O=[N+]([O-])c1cccc(NCCNc2cccc([N+](=O)[O-])c2)c1 | – | – | 13% | < 10% | – | < 10% | – | –
CCCCNC(=N)c1ccc(N2CCN(c3ccccc3)CC2)cc1.Cl | 2.16 µM | 31.6% | 66% | < 10% | 25.6% | < 10% | 50.6% | –
O=[N+]([O-])c1ccc(N2CCN(c3ccccc3)CC2)cc1 | – | – | 26% | < 10% | – | < 10% | – | –
CCCCCCCNC(=N)c1ccc(N2CCN(c3ccccc3)CC2)cc1.Cl | 0.091 µM | 64.2% | 100% | 47% | 61.1% | 94% | 83.3% | 1.48 µM
N#Cc1ccc(NCCNc2ccc(C#N)cc2)cc1 | – | – | 10% | < 10% | – | < 10% | – | –
N#Cc1cccc(NCCNc2cccc(C#N)c2)c1 | – | – | < 10% | < 10% | – | < 10% | – | –
O=[N+]([O-])c1ccccc1NCCNc1ccccc1[N+](=O)[O-] | – | – | < 10% | < 10% | – | < 10% | – | –
CCNC(=N)c1ccc(N2CCN(c3ccccc3)CC2)cc1.Cl | 11.9 µM | 13.4% | 10% | < 10% | 3.93% | < 10% | 22.5% | –
CCCNC(=N)c1ccc(N2CCN(c3ccccc3)CC2)cc1.Cl | 7.01 µM | 12.9% | 33% | < 10% | 5.62% | < 10% | 26.1% | –
CCC(CC)NC(=N)c1ccc(NCCNc2ccccc2)cc1 | – | – | 63% | 10% | – | 19% | – | –
CCCCCCCCNC(=N)c1ccc(N2CCN(c3ccccc3)CC2)cc1.Cl | 0.072 µM | 31.1% | 100% | 61% | 15.2% | 94% | 71.6% | 1.17 µM
CCC(CC)NC(=N)c1ccc(N2CCN(c3ccccc3)CC2)cc1 | – | – | 67% | < 10% | – | 19% | – | –
N#Cc1ccc(N2CCN(c3ccccc3)CC2)cc1 | – | – | 23% | < 10% | – | < 10% | – | –
O=[N+]([O-])c1ccc(N2CCN(c3ccc([N+](=O)[O-])cc3)CC2)cc1 | – | – | 13% | < 10% | – | 10% | – | –
CCCCCCNC(=N)c1ccc(NCCNc2ccccc2)cc1 | – | – | 93% | 23% | – | 48% | – | –
CCCCCCCCCCCCNC(=N)c1ccc(N2CCN(c3ccccc3)CC2)cc1.Cl | 0.052 µM | 23.4% | 100% | 68% | 10.7% | 97% | 44.9% | 0.95 µM
Nc1ccc(N2CCN(c3ccccc3)CC2)cc1 | – | – | 30% | < 10% | – | < 10% | – | –
N=C(NCCc1ccccc1)c1ccc(N2CCN(c3ccccc3)CC2)cc1 | – | – | 97% | < 10% | – | 56% | – | –
N#Cc1ccccc1NCCNc1ccccc1C#N | – | – | < 10% | < 10% | – | < 10% | – | –
O=[N+]([O-])c1ccc(NCCNc2ccc([N+](=O)[O-])cc2)cc1 | – | – | 16% | < 10% | – | < 10% | – | –
Cl.N=C(N)c1ccc(N2CCN(c3ccccc3)CC2)cc1 | 29.6 µM | 0.41% | 14% | < 10% | -0.47% | < 10% | 1.83% | –
Nc1ccc(N2CCN(c3ccc(N)cc3)CC2)cc1 | – | – | 27% | < 10% | – | 10% | – | –
